# Screens deposited in PubChem BioAssay by The Scripps Research Institute Molecular Screening Center.
# TCR-CD3 inh – human TCR-CD3 binding inhibition; TAMRA-labeled TCR probe fluorescence, biochemical; inhibition, % at 9.4 µM; 360,000 tested, 0.37% active; in the data active means inhibition above about 19%;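 further: recombinant mutant TCR 2C K166C tagged with TAMRA read by polarization; 0% = receptor in buffer alone and 100% = receptor with positive control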
# HTRA1 inhibitor – blocks human HTRA1 serine peptidase | recombinant HTRA1, FP-rhodamine activity-based probe, fluorescence polarization | inhibition, % at 5.96 µM | 340,000 tested, 0.5% active | AID 504803; in the data active means inhibition above about 36%;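 further: 0% = enzyme with DMSO and 100% = wells lacking enzyme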
# PRMT1 FP inh – inhibitors of human PRMT1; Q99873; recombinant PRMT1, activity-based probe fluorescence polarization; inhibition, % at 2.79 µM; 370,000 tested, 1.3% active; AID 652257;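 active means inhibition above about 21% made by adding two undisclosed values, limit read from the data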
# mABHD4 FP – ABHD4 (mouse) inhibition, primary FP screen; 370,000 tested, 0.54% active; AID 720543; inhibition, % at 8.92 µM; purified mABHD4, FP-Rh probe fluorescence polarization; Q8VD66;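 active means inhibition exceeding the mean over every tested compound plus 3 SD, cut at about 30% in these data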;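 further: 0% = plate median of compound wells and 100% = S159A mutant with DMSO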
#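 Test system: mouse ABHD4 enzyme, wild type. Reagent: FP-Rh fluorescent activity-based probe, added after compound pre-incubation. Timing: pre-incubation 45 min, probe exposure 60 min, at 25 °C. Technique: FP readout, ex 525 nm / em 598 nm. Benchmarks: high control S159A mutant with DMSO, low control median of compound wells.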
# SIAE primary – inhibitors of human sialic acid acetylesterase SIAE. inhibition, % at 9.66 µM. SIAE FP-Rh probe binding, fluorescence polarization. 370,000 tested, 0.69% active. Q9HAT2. AID 1053197;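 active means inhibition above a cutoff: mean of compounds within the control limits plus 3 SD of those, cut at about 17% in these data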;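 further: 0% = plate median of compound wells and 100% = probe without SIAE protein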
# Target sequence (Q9HAT2 whole entry, looked up): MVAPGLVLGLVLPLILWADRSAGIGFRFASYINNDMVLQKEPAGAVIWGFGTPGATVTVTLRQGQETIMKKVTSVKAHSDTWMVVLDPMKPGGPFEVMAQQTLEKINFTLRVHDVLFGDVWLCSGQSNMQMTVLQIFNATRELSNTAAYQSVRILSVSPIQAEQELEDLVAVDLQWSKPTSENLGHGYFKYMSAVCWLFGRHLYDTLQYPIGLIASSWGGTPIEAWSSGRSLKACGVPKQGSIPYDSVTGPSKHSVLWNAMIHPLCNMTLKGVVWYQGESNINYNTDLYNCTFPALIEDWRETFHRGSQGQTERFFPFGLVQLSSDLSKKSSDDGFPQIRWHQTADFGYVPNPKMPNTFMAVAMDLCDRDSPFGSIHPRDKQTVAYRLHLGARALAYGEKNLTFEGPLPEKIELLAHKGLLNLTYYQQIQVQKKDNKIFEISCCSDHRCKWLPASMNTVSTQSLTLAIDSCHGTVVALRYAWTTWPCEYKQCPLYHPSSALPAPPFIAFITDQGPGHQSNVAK
# PRMT1 inh conf – PRMT1 (human) inhibition, FP confirmation; inhibition, % at 2.79 µM; 3,300 tested, 42% active; shares compounds with PRMT1 FP inh; AID 687036; recombinant His-PRMT1, activity-based probe fluorescence polarization;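 active means mean inhibition across replicates above the hit cutoff derived for the earlier primary screen, cut at about 22% in these data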
# Numbers without * were called inactive; . = not tested or not shown. Most compounds without a hit are left out; they make up all but 2.5% or so of the library.
SMILES,TCR-CD3 inh,HTRA1 inhibitor,PRMT1 FP inh,mABHD4 FP,SIAE primary,PRMT1 inh conf
COCCN(C(=O)CSc1nnc(-c2ccccc2C)n1C)c1c(N)n(Cc2ccccc2)c(=O)[nH]c1=O,-1,-1,28*,-1,15,33*
O=C(O)c1cc(-c2ccc(/C=C3\NC(=O)N(c4ccc(Cl)cc4)C3=O)o2)ccc1Cl,-15,6,27*,15,-2,22*
O=C(c1ccccc1)c1coc2c1C(=O)c1ccccc1C2=O,-6,31,14,5,-4,.
CCOC(=O)N1CCN(S(=O)(=O)c2ccc(C(=O)N(CCN(CC)CC)c3nc4c(C)cccc4s3)cc2)CC1,-4,-31,-2,7,14,.
Cc1ccc(NC(=O)c2ccc(=O)[nH]n2)cc1C,2,-5,-1,4,0,.
O=C(NNc1nc2cc3c(cc2s1)OCCO3)c1ccccc1,-3,7,13,9,7,.
COc1cccc(-n2c(=O)n(Cc3ccccc3)c(=O)c3[nH]cnc32)c1,2,12,9,-5,1,.
O=C(Cc1ccccc1)NCC(=O)OCC(=O)c1ccc([N+](=O)[O-])cc1,-1,2,76*,-4,2,67*
COC(=O)c1ccccc1Oc1cc(C(F)(F)F)nc(-c2ccccn2)n1,6,-3,0,5,-6,.
CN(C)S(=O)(=O)c1cccc(N=C2NN=C(c3ccccc3)CS2)c1,-4,.,54*,-6,-11,39*
C=CSc1sc(Cl)c(N2CCOCC2)c1[N+](=O)[O-],-5,-1,2,-1,-4,.
CCOC(=O)C1=C(C(=O)OCC)C2N(Cc3ccc(Br)cc3)c3ccccc3[C@@]23C[C@@H](C(=O)OC)N(S(=O)(=O)c2ccc(OC)cc2)C3=N1 (stereo partly specified),2,.,3,3,-5,.
CC(C)Sc1nc(SCC(=O)O)c2c3c(sc2n1)COC(C)(C)C3,-9,4,2,3,3,.
O=C1C=CC(=O)N1CCCCCCN1C(=O)C=CC1=O,1,.,93*,5,9,90*
Cc1ccc(C(=O)NCC(=O)OCCOc2ccccc2Cl)cc1,-3,-9,1,1,13,.
Cc1snc(SCC(=O)c2ccc([N+](=O)[O-])cc2)c1C#N,4,12,47*,16,11,53*
Cc1ccc(-n2nnnc2C(Cl)(Cl)c2nnnn2-c2ccc(C)cc2)cc1,7,8,48*,0,5,90*
COc1ccc(Cl)cc1NC(=S)N(CCCN1CCOCC1)Cc1cn(C)c2ccccc12,-4,-11,34*,-1,2,37*
CCN(CC)c1ccc(C=Nn2c(C)nnc2C)cc1,.,.,-6,-5,2,.
O=C(CCN1CCCC1Cc1ccccc1)c1ccc2c(c1)OCCO2 (stereo unspecified),8,0,37*,-5,-5,40*
Cc1nnc(SCC2=C(C(=O)O)N3C(=O)C(NC(=O)Cn4nc(C(F)F)cc4C)C3SC2)s1 (stereo unspecified),8,1,25*,-2,-183,29*
O=C(NC1CCCC1)C1C(c2ccc(C(F)(F)F)cc2)=Nc2ccccc2N1C(=O)c1ccccc1 (stereo unspecified),3,.,-7,9,-2,.
O=C1CC(Sc2ncccn2)C(=O)N1c1ccccc1 (stereo unspecified),6,-4,12,-4,1,.
COC(=O)[C@]12CCCCC=C1N(CCC1=CCCCC1)C(=O)[C@H](CC(=O)NCc1ccccc1)C2,-2,.,-2,-1,-2,.
Cc1ccc(NC(=O)CSc2nnc(-c3cccnc3)n2Cc2ccco2)cc1C,.,.,10,2,0,.
SMILES,TCR-CD3 inh,HTRA1 inhibitor,PRMT1 FP inh,mABHD4 FP,SIAE primary,PRMT1 inh conf
CCOC(=O)C1=C(C(=O)OCC)C2N(Cc3ccc(C#N)cc3)c3ccccc3[C@@]23C[C@@H](C(=O)OC)N(S(=O)(=O)c2ccccc2C)C3=N1 (stereo partly specified),-2,.,4,1,0,.
O=C(CNS(=O)(=O)c1ccccc1)OCC(=O)c1ccc([N+](=O)[O-])cc1,-6,-4,80*,2,-2,42*
COC(=O)[C@]12C[C@H](CC(=O)NCC34CC5CC(CC(C5)C3)C4)C(=O)N(Cc3cccc4ccccc34)C1=C[C@H](COCc1ccccc1)O[C@@H]2C,.,.,3,5,-2,.
CC(=O)C1=C(O)C(=O)N(Cc2ccccc2)C1c1ccco1 (stereo unspecified),4,1,3,1,-3,.
N#CCN1CCC(c2cc(-c3ccco3)n[nH]2)CC1,3,.,57*,2,-3,3
O=C(CSc1nnc(CNC(=O)c2ccco2)o1)Nc1ccccc1,6,11,-2,2,4,.
Cc1ccc(NC(=O)CSc2nc(N)cc(=O)[nH]2)cc1S(=O)(=O)N1CCCCC1,0,2,44*,-14,-3,0
O=c1c2sccc2nc(SCc2cc(=O)n3ccccc3n2)n1Cc1ccccn1,-6,.,27*,-2,-4,15
O=C(O)COCc1nc2ccccc2s1,11,0,53*,12,-4,8
COc1cccc(C(=O)N[C@H](C(=O)N2CCC[C@H]2C(=O)NCCc2ccccc2Cl)C2CCCCC2)c1,2,.,3,-2,-5,.
CC(=O)c1ccc(OC(=O)CCc2nc3ccccc3s2)cc1,-1,.,75*,2,7,27*
CSc1ncc2[nH]c(C(O)c3ccccc3)nc2n1 (stereo unspecified),-2,0,-3,0,0,.
c1ccc(CN2CCC3(CC2)Nc2ccccc2S3)cc1,-5,3,54*,4,9,-3
CC(C)Cn1c(-c2ccc(Br)cc2)c[nH]c1=S,0,1,41*,-9,1,21
O=C(CN1CC[n+]2c(-c3cccs3)csc21)c1ccc(Br)cc1,6,-3,25*,9,4,42*
Cc1cccc(C(=O)Nc2nnc(Cc3ccccc3)s2)c1,-3,-9,1,-4,-2,.
CCc1ccc2c(c1)NC(=O)C2(C)Cc1ccccc1 (stereo unspecified),-3,.,7,5,1,.
Cc1ccc[n+](-c2nc([O-])sc2C=O)c1,7,0,58*,0,-7,62*
CC(=O)Nc1ccc(SC(Sc2ccc(NC(C)=O)cc2)c2ccccc2)cc1,-5,-40,29*,-40,-17,22*
CCN(CC(=O)Nc1ccc(NC(C)=O)cc1)C(=O)C1(c2ccccc2)CC1,3,-2,-9,1,-5,.
Cc1cccc2sc(NNC(=O)c3ccc4c(c3)OCCO4)nc12,6,20,28*,20,-2,-3
CC(=O)Nc1ccc(S(=O)(=O)NNc2ccc([N+](=O)[O-])cc2)cc1,9,6,32*,14,2,14
Cc1cs/c(=N\N=C2CCCCC2)n1Cc1ccco1,2,-3,2,24,0,.
O=C(CS(=O)CC(=O)Nc1ccccc1-c1ccccc1)Nc1ccc(F)cc1 (stereo unspecified),1,4,6,-10,-3,.
Cc1ccccc1NC(=O)CC1SC(=NC2CCCCC2)NC1=O (stereo unspecified),-7,4,32*,-2,0,3
